Laboratory results published in article PMC8653574 (Bioorganic & medicinal chemistry letters, 2018).
“Also recorded” adds a separate entry of the source.

What was measured:
Type in all cases: cell-based, human
[1] = test system: reactive oxygen species (ROS) in C4–2 cells; test: ROS accumulation by DCFDA staining; details: 10 μM, 48 h
Outline: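 C4–2 cells were left untreated or exposed for 48 h to test compound at 10 μM or H2O2 at 10 μM as positive control. Intracellular ROS was stained with DCFDA and quantified.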

[2] = test system: PARP1 cleavage in C4–2 cells; test: PARP1 cleavage assay; details: C4–2 cells treated with compound
[3] = test system: C4–2 cells; test: Acridine orange/ethidium bromide; details: 48 h incubation
Outline: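 C4–2 cells were double-stained with acridine orange, which marks live and dead cells, and ethidium bromide, which marks dead cells only. Cell morphology was then examined to tell apoptosis from necrosis.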

[4] = test system: C4–2 cells; test: Wound healing; details: 12 h, 24 h and 48 h
Outline: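 A scratch was made in a C4–2 monolayer. The wounded cells were incubated for a further 12, 24 and 48 h. Images were taken at the start and at each interval to assess migration.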

[5] = test system: C4–2 cells; test: DNA ladder; details: 10 μM, 48 h

Row | Compound | ROS level (DCFDA staining) [1] | PARP1 cleavage (cleaved PARP level) [2] | AO/EB staining: mode of cell death [3] | inhibition of cell migration [4] | DNA ladder formation [5]
1 | H2O2 | high DCFDA staining |  |  |  | 
2 | COc1ccc2c(C3CC(c4ccncc4)=NO3)c[nH]c2c1 (stereo not drawn) [6c] |  | induced apoptosis | triggered apoptosis | potently inhibit C4–2 cell migration; also recorded: strong anti-cell motility property | triggered the formation of DNA ladder
3 | Cc1c(C2CC(c3ccncc3)=NO2)c2ccccc2n1Cc1ccc(Cl)cc1 (stereo not drawn) [6i] |  | induced apoptosis | triggered apoptosis | potently inhibit C4–2 cell migration; also recorded: strong anti-cell motility property | triggered the formation of DNA ladder
